ChEMBL document CHEMBL4814052, “Isatin-derived azoles as new potential antimicrobial agents: Design, synthesis and biological evaluation” (2021)
Values after ≈ are worked out from the molar mass of the structure shown. Active and inactive are the calls of the source. The rule behind the calls is not given here.

How the values were obtained:
Escherichia coli [1] = assay: Antibacterial activity against Escherichia coli ATCC 25922 by broth microdilution method; type: functional
Staphylococcus aureus [2] = assay: Antibacterial activity against Staphylococcus aureus by broth microdilution method; type: functional
Staphylococcus aureus [3] = assay: Antibacterial activity against Staphylococcus aureus ATCC 29213 by broth microdilution method; type: functional
Klebsiella pneumoniae = assay: Antibacterial activity against Klebsiella pneumonia by broth microdilution method; type: functional
Pseudomonas aeruginosa [4] = assay: Antibacterial activity against Pseudomonas aeruginosa ATCC 27853 by broth microdilution method; type: functional
Enterococcus faecalis [5] = assay: Antibacterial activity against Enterococcus faecalis by broth microdilution method; type: functional
Escherichia coli [6] = assay: Antibacterial activity against Escherichia coli by broth microdilution method; type: functional
Pseudomonas aeruginosa [7] = assay: Antibacterial activity against Pseudomonas aeruginosa by broth microdilution method; type: functional
Staphylococcus aureus [8] = assay: Antibacterial activity against Staphylococcus aureus ATCC 25923 by broth microdilution method; type: functional
Acinetobacter baumannii = assay: Antibacterial activity against Acinetobacter baumannii by broth microdilution method; type: functional
Staphylococcus aureus [9] = assay: Antibacterial activity against methicillin resistant Staphylococcus aureus by broth microdilution method; type: functional
Candida parapsilosis = assay: Fungicidal activity against Candida parapsilosis ATCC 22019 assessed as […] by broth microdilution method
Calf thymus DNA [10] = assay: Binding affinity to calf thymus DNA assessed as hyperchromic effect by UV-Vis spectroscopy; type: nucleic-acid assay; settings: Bos taurus
Procedure, shortened: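 UV-Vis absorbance of the compound–DNA mixture is compared with the summed absorbances of free DNA and free compound. Hyperchromism is read as higher absorbance of the mixture than that sum.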

Candida tropicalis [11] = assay: Antifungal activity against Candida tropicalis; type: functional
Escherichia coli [12] = assay: Potency index, ratio of MIC of norfloxacin to MIC of compound for antibacterial activity against Escherichia coli ATCC 25922 by broth microdilution method; type: functional
Escherichia coli [13] = assay: Antibacterial activity against Escherichia coli ATCC 25922 measured after 10 passages by broth microdilution method; type: functional, organism-based
Enterococcus faecalis [14] = assay: Bactericidal activity against Enterococcus faecalis by broth microdilution method; type: functional, organism-based
Calf thymus DNA [15] = assay: Binding affinity to calf thymus DNA assessed as reduction in neutral red-DNA complex formation by competitive binding assay; type: nucleic-acid assay; settings: Bos taurus
Candida tropicalis [16] = assay: Fungicidal activity against Candida tropicalis by broth microdilution method; type: functional, organism-based
Escherichia coli [17] = assay: Antibacterial activity against Escherichia coli ATCC 25922 measured after 6 passages by broth microdilution method; type: functional, organism-based

Compound	MIC (Escherichia coli [1]) [µg/mL]	MIC (Staphylococcus aureus [2]) [µg/mL]	MIC (Staphylococcus aureus [3]) [µg/mL]	MIC (Klebsiella pneumoniae) [µg/mL]	MIC (Pseudomonas aeruginosa [4]) [µg/mL]	MIC (Enterococcus faecalis [5]) [µg/mL]	MIC (Escherichia coli [6]) [µg/mL]	MIC (Pseudomonas aeruginosa [7]) [µg/mL]	MIC (Staphylococcus aureus [8]) [µg/mL]	MIC (Acinetobacter baumannii) [µg/mL]	MIC (Staphylococcus aureus [9]) [µg/mL]	other results
O=C1C(O)c2ccccc2N1CCn1cncn1 (stereo unspecified)	256 (≈ 1050 µM)	128 (≈ 524 µM)	64 (≈ 262 µM)	128 (≈ 524 µM)	128 (≈ 524 µM)	128 (≈ 524 µM)	128 (≈ 524 µM)	256 (≈ 1050 µM)	64 (≈ 262 µM)	64 (≈ 262 µM)	128 (≈ 524 µM)	
O=C1C(=O)N(CCn2cnc([N+](=O)[O-])c2)c2ccccc21	64 (≈ 224 µM)	128 (≈ 447 µM)	32 (≈ 112 µM)	64 (≈ 224 µM)	256 (≈ 894 µM)	128 (≈ 447 µM)	128 (≈ 447 µM)	64 (≈ 224 µM)	64 (≈ 224 µM)	32 (≈ 112 µM)	256 (≈ 894 µM)	
CC(=O)/C=C1\C(=O)N(CCn2cncn2)c2ccccc21	1 (≈ 3.54 µM)	64 (≈ 227 µM)	64 (≈ 227 µM)	32 (≈ 113 µM)	32 (≈ 113 µM)	32 (≈ 113 µM)	64 (≈ 227 µM)	32 (≈ 113 µM)	128 (≈ 453 µM)	64 (≈ 227 µM)	128 (≈ 453 µM)	Ratio (Candida parapsilosis): 4; Activity (Calf thymus DNA [10]): Active; MIC (Candida tropicalis [11]): 8 µg/mL (≈ 28.3 µM); Ratio (Escherichia coli [12]): 8; Activity (Escherichia coli [13]): Active; Activity (Enterococcus faecalis [14]): inactive; Activity (Calf thymus DNA [15]): Active; Activity (Candida tropicalis [16]): inactive
OC(Cn1cncn1)(Cn1cncn1)c1ccc(F)cc1F												Activity (Candida tropicalis [11]): Active
O=C1C(=O)N(CCn2cnc3ccccc32)c2ccccc21	256 (≈ 879 µM)	64 (≈ 220 µM)	256 (≈ 879 µM)	128 (≈ 439 µM)	256 (≈ 879 µM)	256 (≈ 879 µM)	256 (≈ 879 µM)	512 (≈ 1760 µM)	256 (≈ 879 µM)	128 (≈ 439 µM)	256 (≈ 879 µM)	
O=C(CC1(O)C(=O)N(CCn2cncn2)c2ccccc21)c1ccc(Cl)cc1 (stereo unspecified)	512 (≈ 1290 µM)	128 (≈ 323 µM)	128 (≈ 323 µM)	256 (≈ 645 µM)	128 (≈ 323 µM)	256 (≈ 645 µM)	128 (≈ 323 µM)	512 (≈ 1290 µM)	256 (≈ 645 µM)	64 (≈ 161 µM)	128 (≈ 323 µM)	
O=C(/C=C1\C(=O)N(CCn2cncn2)c2ccccc21)c1ccc(Cl)cc1	64 (≈ 169 µM)	512 (≈ 1350 µM)	64 (≈ 169 µM)	128 (≈ 338 µM)	512 (≈ 1350 µM)	32 (≈ 84.5 µM)	512 (≈ 1350 µM)	512 (≈ 1350 µM)	128 (≈ 338 µM)	> 512	32 (≈ 84.5 µM)	
Cc1ncc([N+](=O)[O-])n1CCN1C(=O)C(=O)c2ccccc21	128 (≈ 426 µM)	128 (≈ 426 µM)	128 (≈ 426 µM)	64 (≈ 213 µM)	256 (≈ 853 µM)	128 (≈ 426 µM)	128 (≈ 426 µM)	64 (≈ 213 µM)	256 (≈ 853 µM)	128 (≈ 426 µM)	128 (≈ 426 µM)	
CCn1cc(C(=O)O)c(=O)c2cc(F)c(N3CCNCC3)cc21 [NORFLOXACIN]	8 (≈ 25.1 µM)	1 (≈ 3.13 µM)	2 (≈ 6.26 µM)	4 (≈ 12.5 µM)	2 (≈ 6.26 µM)	4 (≈ 12.5 µM)	16 (≈ 50.1 µM)	2 (≈ 6.26 µM)	1 (≈ 3.13 µM)	8 (≈ 25.1 µM)	8 (≈ 25.1 µM)	Activity (Escherichia coli [17]): inactive
O=C(/C=C1\C(=O)N(CCn2cncn2)c2ccccc21)c1ccccc1	8 (≈ 23.2 µM)	128 (≈ 372 µM)	128 (≈ 372 µM)	64 (≈ 186 µM)	128 (≈ 372 µM)	128 (≈ 372 µM)	64 (≈ 186 µM)	32 (≈ 92.9 µM)	128 (≈ 372 µM)	128 (≈ 372 µM)	256 (≈ 743 µM)	
Cc1cc2ncn(CCN3C(=O)C(=O)c4ccccc43)c2cc1C	256 (≈ 802 µM)	256 (≈ 802 µM)	128 (≈ 401 µM)	128 (≈ 401 µM)	256 (≈ 802 µM)	256 (≈ 802 µM)	256 (≈ 802 µM)	256 (≈ 802 µM)	256 (≈ 802 µM)	32 (≈ 100 µM)	128 (≈ 401 µM)	
Cc1nccn1CCN1C(=O)C(=O)c2ccccc21	128 (≈ 501 µM)	128 (≈ 501 µM)	256 (≈ 1000 µM)	64 (≈ 251 µM)	128 (≈ 501 µM)	128 (≈ 501 µM)	256 (≈ 1000 µM)	128 (≈ 501 µM)	128 (≈ 501 µM)	32 (≈ 125 µM)	128 (≈ 501 µM)	
O=C(CC1(O)C(=O)N(CCn2cncn2)c2ccccc21)c1ccc(O)cc1 (stereo unspecified)	256 (≈ 677 µM)	256 (≈ 677 µM)	256 (≈ 677 µM)	256 (≈ 677 µM)	256 (≈ 677 µM)	256 (≈ 677 µM)	256 (≈ 677 µM)	256 (≈ 677 µM)	256 (≈ 677 µM)	512 (≈ 1350 µM)	256 (≈ 677 µM)	
Cc1ccc(C(=O)/C=C2\C(=O)N(CCn3cncn3)c3ccccc32)cc1	256 (≈ 714 µM)	64 (≈ 179 µM)	256 (≈ 714 µM)	256 (≈ 714 µM)	512 (≈ 1430 µM)	256 (≈ 714 µM)	64 (≈ 179 µM)	128 (≈ 357 µM)	8 (≈ 22.3 µM)	32 (≈ 89.3 µM)	128 (≈ 357 µM)	
Cc1ccc(C(=O)CC2(O)C(=O)N(CCn3cncn3)c3ccccc32)cc1 (stereo unspecified)	512 (≈ 1360 µM)	256 (≈ 680 µM)	128 (≈ 340 µM)	256 (≈ 680 µM)	256 (≈ 680 µM)	128 (≈ 340 µM)	128 (≈ 340 µM)	512 (≈ 1360 µM)	256 (≈ 680 µM)	128 (≈ 340 µM)	256 (≈ 680 µM)	
O=C1C(=O)N(CCn2ccnn2)c2ccccc21	128 (≈ 528 µM)	32 (≈ 132 µM)	256 (≈ 1060 µM)	256 (≈ 1060 µM)	128 (≈ 528 µM)	128 (≈ 528 µM)	256 (≈ 1060 µM)	128 (≈ 528 µM)	256 (≈ 1060 µM)	32 (≈ 132 µM)	256 (≈ 1060 µM)	
CC(=O)CC1(O)C(=O)N(CCn2cncn2)c2ccccc21 (stereo unspecified)	512 (≈ 1700 µM)	256 (≈ 852 µM)	256 (≈ 852 µM)	256 (≈ 852 µM)	256 (≈ 852 µM)	256 (≈ 852 µM)	256 (≈ 852 µM)	256 (≈ 852 µM)	256 (≈ 852 µM)	256 (≈ 852 µM)	256 (≈ 852 µM)	
CCCc1nccn1CCN1C(=O)C(=O)c2ccccc21	64 (≈ 226 µM)	64 (≈ 226 µM)	16 (≈ 56.5 µM)	128 (≈ 452 µM)	256 (≈ 904 µM)	128 (≈ 452 µM)	64 (≈ 226 µM)	128 (≈ 452 µM)	256 (≈ 904 µM)	32 (≈ 113 µM)	128 (≈ 452 µM)	
O=C(/C=C1\C(=O)N(CCn2cncn2)c2ccccc21)c1ccc(O)cc1	256 (≈ 710 µM)	128 (≈ 355 µM)	32 (≈ 88.8 µM)	256 (≈ 710 µM)	256 (≈ 710 µM)	128 (≈ 355 µM)	128 (≈ 355 µM)	256 (≈ 710 µM)	128 (≈ 355 µM)	64 (≈ 178 µM)	256 (≈ 710 µM)	
O=C1C(=O)N(CCn2cncn2)c2ccccc21	8 (≈ 33 µM)	128 (≈ 528 µM)	32 (≈ 132 µM)	128 (≈ 528 µM)	64 (≈ 264 µM)	128 (≈ 528 µM)	32 (≈ 132 µM)	128 (≈ 528 µM)	128 (≈ 528 µM)	128 (≈ 528 µM)	256 (≈ 1060 µM)	
O=C(CC1(O)C(=O)N(CCn2cncn2)c2ccccc21)c1ccccc1 (stereo unspecified)	512 (≈ 1410 µM)	128 (≈ 353 µM)	256 (≈ 706 µM)	256 (≈ 706 µM)	512 (≈ 1410 µM)	256 (≈ 706 µM)	256 (≈ 706 µM)	512 (≈ 1410 µM)	256 (≈ 706 µM)	64 (≈ 177 µM)	128 (≈ 353 µM)	
O=C1C(=O)N(CCn2nnc3ccccc32)c2ccccc21	128 (≈ 438 µM)	256 (≈ 876 µM)	256 (≈ 876 µM)	256 (≈ 876 µM)	256 (≈ 876 µM)	512 (≈ 1750 µM)	128 (≈ 438 µM)	256 (≈ 876 µM)	256 (≈ 876 µM)	128 (≈ 438 µM)	128 (≈ 438 µM)	
